Screening data: PubChem BioAssay, several laboratories
Rows were chosen to be rich in hits. Some 3.4% of all compounds tested hit in one or more screens of this group.
CHT allo act: allosteric activators of human choline transporter CHT; Q9GZV3; CHT-expressing cells, membrane potential dye, choline EC20; active compounds read high; LV-AA mutant CHT in HEK293 cells; B-score at 10 µM; 310,000 tested, 0.49% active; AID 488977;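 active means initial fluorescence not abnormally high and integrated response B-score, plate-corrected, over 3 SD above library mean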
ANO1 activ: activators or potentiators of mouse TMEM16A chloride channel; Q8BHY3; HEK293 TMEM16A/YFP-H148Q/I152L, iodide quench fluorescence; active compounds read low; B-score at 10 µM; 340,000 tested, 0.3% active; AID 623877;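 active means fluorescence-ratio B-score plate-corrected deviation score at least 3 library SD below zero, with starting fluorescence score within 5 deviations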;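 further: channel opened by trigger with iodide after compound preincubation; score built on the fluorescence ratio of max minus min over baseline; more negative score means more quench and so TMEM16A activation or potentiation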
Target sequence (Q8BHY3 whole entry, looked up): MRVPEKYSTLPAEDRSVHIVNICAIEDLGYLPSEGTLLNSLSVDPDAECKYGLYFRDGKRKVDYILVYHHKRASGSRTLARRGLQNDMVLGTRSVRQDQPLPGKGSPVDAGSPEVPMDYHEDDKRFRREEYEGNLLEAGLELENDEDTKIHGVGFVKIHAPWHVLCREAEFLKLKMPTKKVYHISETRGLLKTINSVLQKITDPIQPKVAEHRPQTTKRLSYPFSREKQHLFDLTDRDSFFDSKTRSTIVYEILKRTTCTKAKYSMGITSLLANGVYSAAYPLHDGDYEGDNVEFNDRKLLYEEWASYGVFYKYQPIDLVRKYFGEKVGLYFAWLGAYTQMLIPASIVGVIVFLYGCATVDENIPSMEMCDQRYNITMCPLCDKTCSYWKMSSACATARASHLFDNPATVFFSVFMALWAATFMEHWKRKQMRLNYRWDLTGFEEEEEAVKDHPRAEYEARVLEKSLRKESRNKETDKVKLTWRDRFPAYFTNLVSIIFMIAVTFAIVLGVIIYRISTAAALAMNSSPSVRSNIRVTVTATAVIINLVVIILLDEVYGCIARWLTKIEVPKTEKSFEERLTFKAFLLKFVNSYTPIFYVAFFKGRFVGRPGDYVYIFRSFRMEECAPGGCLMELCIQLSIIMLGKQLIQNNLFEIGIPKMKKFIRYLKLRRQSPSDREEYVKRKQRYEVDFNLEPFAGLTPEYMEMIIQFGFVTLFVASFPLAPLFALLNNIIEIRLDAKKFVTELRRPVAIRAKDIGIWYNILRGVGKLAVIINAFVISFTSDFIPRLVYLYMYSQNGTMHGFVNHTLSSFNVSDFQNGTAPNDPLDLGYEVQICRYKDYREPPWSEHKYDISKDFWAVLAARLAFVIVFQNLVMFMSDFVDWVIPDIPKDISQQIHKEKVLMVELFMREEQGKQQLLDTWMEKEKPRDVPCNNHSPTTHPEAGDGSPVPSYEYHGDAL
ANO1 block: inhibitors of mouse TMEM16A calcium-activated chloride channel; Q8BHY3; HEK293 TMEM16A/YFP iodide influx fluorescence, ionomycin; normalized B-score (activity score, 25-100; higher = stronger inhibition) at 10 µM; 310,000 tested, 1.2% active;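 active means ratio plate-corrected score three or more library SD toward inhibition, starting fluorescence score within five deviations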;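 further: score derived from kinetic fluorescence span divided by baseline fluorescence per well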
CHT inh: inhibitors of human choline transporter CHT; Q9GZV3; CHT-expressing cells, membrane potential dye, choline response; active compounds read low; B-score at 10 µM; 310,000 tested, 0.86% active; AID 488975;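 active means B-score over 3 SD under the library average, and starting fluorescence ratio not unusually high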;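 further: choline stimulus applied at its EC90 after an EC20 pre-addition; B-score computed on integrated fluorescence ratio after choline addition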
IMP-1 inh: blocks Pseudomonas aeruginosa IMP-1 metallo-beta-lactamase; inhibition, % at 5.6 µM; purified IMP-1, nitrocefin hydrolysis, epi-absorbance fluorescence; 290,000 tested, 0.45% active;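 active means inhibition above the mean plus 3 SD of all compounds in the same screening run, cut at about 4.5% in these data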
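assay system = purified recombinant IMP-1 metallo-beta-lactamase enzyme | schedule = 15 min preincubation plus 25 min reaction at 25 °C | signal = Epi-absorbance fluorescence, 480 nm excitation, 530 nm emission | read-out basis = percent inhibition from optical density relative to buffer-blank wells | controls = IMP-1 with DMSO as 0%, enzyme-free DMSO as 100%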
VIM-2 inh: blocks Pseudomonas aeruginosa VIM-2 metallo-beta-lactamase | 290,000 tested, 0.89% active | inhibition, % at 5.6 µM | purified VIM-2, nitrocefin hydrolysis, epi-absorbance fluorescence | AID 1527;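 active means inhibition above the mean of all tested compounds plus 3 SD, cutoff set per screening run, cut at about 7.5% in these data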;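 further: red hydrolysis product quenches plate fluorescence so inhibitors raise well fluorescence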
CHT act confirm: human CHT activation, confirmatory screen; shares compounds with CHT allo act; CHT-expressing cells, membrane potential dye fluorescence (FDSS); % of choline EC20–EC90 response window; HEK293 expressing CHT LV-AA mutant; choline added at its EC20; 2,500 tested, 91% active; activation, % at 10 µM;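 active means primary screen active, with duplicate mean activation above negative control mean plus 3 SD, cut at about 11% in these data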
HEK293 MP dye: CHT activator counter-screen hit in parental HEK293 cells. membrane potential dye fluorescence (FDSS); measured after EC20 choline addition. shares compounds with CHT allo act. 2,500 tested, 62% active. AID 623908. ratio readout change at 10 µM, hits read low;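 active means duplicate-averaged ratio beyond 3 SD from buffer wells, up or down, though filed actives are nearly all decreases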
Large screens that a line does not name were inactive (follow-up assays come after a bar, where shown).

COc1ccc(-c2nc(SCc3ccccc3)n(S(C)(=O)=O)n2)cc1	none
CCN(CC(=O)NCc1ccc(F)cc1)C(=O)C1CCN(S(=O)(=O)c2ccc(C(C)C)cc2)CC1	none (no result: CHT allo act, ANO1 block, CHT inh, IMP-1 inh, VIM-2 inh)
Cc1cccn2c(CN3CCSCC3)c(C(=O)N3CCOCC3)nc12	none
COc1ccc(N(CC(=O)NC2CCCCC2C)S(=O)(=O)c2c(C)nn(C)c2C)cc1 (configuration not stated)	none
Cc1cc(NC(=O)CCC(=O)N(Cc2ccco2)C2(C(=O)NC3CCCCC3)CCCC(C)C2)no1 (configuration not stated)	none | CHT act confirm 19 | HEK293 MP dye inactive
COC(=O)[C@@]12OC[C@]34[C@H]([C@@H](O)[C@@H]1O)[C@@]1(C)C(=O)C(O[C@@H]5OC(CO)[C@@H](O)[C@@H](O)[C@@H]5O)=C[C@@H](C)[C@@H]1C[C@H]3OC(=O)[C@H](OC(=O)/C=C(\C)C(C)(C)OC(C)=O)[C@@H]24 (some centres not stated)	none (no result: ANO1 activ, IMP-1 inh, VIM-2 inh)
Cc1cc(C)nc(/N=C(\N)Nc2ccc([N+](=O)[O-])cc2)n1	none
NC(N)=NC(=O)c1nc(Cl)c(N)nc1N	CHT allo act 7.2 | CHT act confirm 18 | HEK293 MP dye -41
CCOCCCn1c(=NC(C)=O)c(C(=O)OCC)cc2c(=O)n3ccccc3nc21	none | CHT act confirm 17.2 | HEK293 MP dye -41.6
Cc1cccc(C(=O)Nc2ccc(C(=O)c3ccccc3)cc2)c1	none (no result: IMP-1 inh, VIM-2 inh)
CC1(C)Cc2c(sc3c2C2=NCCN2C=N3)CO1	CHT allo act 9.3 | CHT act confirm 75 | HEK293 MP dye -63
CCN1CCN(c2ccc(S(=O)(=O)N3CCCCC3)cc2NC(=O)/C=C/c2cccc(OC)c2OC)CC1	none | CHT act confirm 41 | HEK293 MP dye -31
Cc1cccc2c1NC(=O)C2(O)N1CCCC(C)C1 (configuration not stated)	none
COc1ccc(NS(=O)(=O)c2cccc(C(=O)NCc3ccccc3CN3CCOCC3)c2)cc1	none (no result: CHT allo act, ANO1 block, CHT inh, IMP-1 inh, VIM-2 inh)
CCCc1ccc2oc(C(=O)N3CCN(C4CCS(=O)(=O)C4)CC3)c(C)c2c1 (configuration not stated)	none
Cc1c(O)c(CN2CCCC2)cc2c3c(c(=O)oc12)CCC3	CHT allo act 9.79, VIM-2 inh 9.6 | CHT act confirm 36.9 | HEK293 MP dye -72.5
COc1ccc(Nc2nc(NCCCN3CCOCC3)nc(N)c2[N+](=O)[O-])cc1	none
Cc1ccccc1CNS(=O)(=O)c1c(C(=O)N2CCCCC2)c(C)n(C)c1C	none
COc1cc(Cl)c(C)cc1NC(=O)CN1CCN(C(=O)C2CC2)CC1	none (no result: CHT allo act, ANO1 block, CHT inh, IMP-1 inh, VIM-2 inh)
COc1ccccc1CN(C(=O)c1ccco1)C(C(=O)NC1CCCC1)c1ccncc1 (configuration not stated)	none
CCN1CCN(c2cc3c(cc2F)c(=O)c(C(=O)O)cn3C2CC2)CC1	CHT allo act 8.7 | CHT act confirm 54 | HEK293 MP dye -58
Cc1ccccc1C1c2[nH]c3ccccc3c2CCN1Cc1cccn1-c1ncccn1 (configuration not stated)	CHT allo act 6.3 | CHT act confirm 27 | HEK293 MP dye inactive
C#CCOCCOCCOCCNc1nc(N2CCN(C(=O)CCCCCCCCCCNC(=O)[C@H](CCCCN)n3cc(CCO)nn3)CC2)nc(N2CCN(C(=O)CCCCCCCCCCNC(=O)[C@@H]([C@H](C)O)n3cc(C)nn3)CC2)n1	none (no result: IMP-1 inh, VIM-2 inh)
CC(C)Cc1ccc(C(C)C(N)=NCCc2ccccc2)cc1 (configuration not stated)	CHT allo act 13 | CHT act confirm inactive | HEK293 MP dye inactive
COc1ccc(CC2(C)OC(c3ccc(C)c([N+](=O)[O-])c3)=NN2C(C)=O)cc1 (configuration not stated)	none | CHT act confirm 27 | HEK293 MP dye inactive
Nc1nc(N2CCN(c3ccccn3)CC2)nc2ccccc12	none | CHT act confirm 26.2 | HEK293 MP dye -41.7
c1ccc2c(c1)N1CCCN=C1N2CCN1CCCCC1	CHT allo act 9.5 | CHT act confirm 31 | HEK293 MP dye -72
CN(C)c1ccc(/C=C/c2cccc[n+]2[O-])cc1	none
COc1cc(CNC(C)C23CC4CC(CC(C4)C2)C3)ccc1OCC(=O)NC(C)(C)C (configuration not stated)	none
N#Cc1c(N)sc2c1CCN(CCc1ccccc1)C2	ANO1 block 25 | CHT act confirm 30 | HEK293 MP dye -41
c1ccc(Cn2c[n+](Cc3ccccc3)c3ccccc32)cc1	none | CHT act confirm 46 | HEK293 MP dye inactive
CCOc1ccc2[nH]c(C)c(CN(C)C)c(=O)c2c1	none | CHT act confirm 53 | HEK293 MP dye -25
COc1ccccc1NS(=O)(=O)c1cc(N2Cc3ccccc3C2=N)ccc1N1CCOCC1	none | CHT act confirm 37 | HEK293 MP dye -45
O=c1cc(-c2ccc(O)cc2)oc2c1ccc1ccccc12	none (no result: CHT allo act, ANO1 block, CHT inh, IMP-1 inh, VIM-2 inh)
COc1ccc(CNC(=O)COC(=O)c2cc3ccccc3o2)cc1	none (no result: CHT allo act, ANO1 block, CHT inh, IMP-1 inh, VIM-2 inh)
COc1ccc(S(=O)(=O)N2CCOCC2)cc1NC(=O)COC(=O)c1ccc([N+](=O)[O-])s1	none (no result: CHT allo act, ANO1 block, CHT inh, IMP-1 inh, VIM-2 inh)
c1ccc2c(c1)N1CCN=C1N2CCN1CCCCC1	CHT allo act 9.8 | CHT act confirm 80 | HEK293 MP dye -80
C[C@@H]1CC=C[C@H]2[C@H]1C(=O)N(Cc1ccccc1)[C@H]2c1cccc([N+](=O)[O-])c1	CHT allo act 6.3 (no result: IMP-1 inh, VIM-2 inh) | CHT act confirm 26 | HEK293 MP dye inactive
Cc1c(O)nc(SC2CC(=O)N(c3ccccc3)C2=O)[nH]c1=O (configuration not stated)	none
c1ccc2c(c1)[nH]c1c3ccccc3sc21	none
COc1ccc(CNC(=O)c2ccccc2SCC(=O)NCc2ccco2)cc1	none (no result: CHT allo act, ANO1 block, CHT inh, IMP-1 inh, VIM-2 inh)
CC(=O)c1c(C)n(-c2cccc(Cl)c2)c2ccc(O)cc12	none
OC(COCc1ccccc1)COCc1ccccc1	none (no result: CHT allo act, ANO1 block, CHT inh, IMP-1 inh, VIM-2 inh)
CC(Sc1nnc(C2CC2)n1C1CC1)C(=O)Nc1cccc(S(=O)(=O)N2CCOCC2)c1 (configuration not stated)	none (no result: CHT allo act, ANO1 block, CHT inh, IMP-1 inh, VIM-2 inh)
COc1ccc(CN2CCc3c([nH]c4ccccc34)C2)c(OC)c1C	none | CHT act confirm 32.1 | HEK293 MP dye inactive
COc1ccc(C(c2nnnn2CC2CCCO2)N2CCC(C(N)=O)CC2)cc1 (configuration not stated)	none | CHT act confirm inactive | HEK293 MP dye inactive
O=C(NCCc1ccc(F)cc1)N[C@@H](Cc1ccccc1)C(=O)O	none
O=C(O)C1C2OC(C(Br)C2Br)C1C(=O)O (configuration not stated)	none (no result: CHT allo act, ANO1 block, CHT inh, IMP-1 inh, VIM-2 inh)
COCc1cc(S(=O)c2ccc(Cl)cc2)nc(C)n1 (configuration not stated)	none (no result: CHT allo act, ANO1 block, CHT inh)
